Results published in PubChem BioAssay.
Active and inactive are the calls of the source. Rule as the data show it, unless noted: active = inhibition above about 31%; inactive = the rest.

Experiments:
[1] = HUVEC growth inhibition – cell-based, human, primary screen (AID 575;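 active = viability at or below 30% in both replicate assays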;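 also: 100% = median of untreated cell wells with 0.1% DMSO on each plate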); settings: HUVEC proliferation, CellTiter-Glo luminescence, 72 h; at 10 µM; stronger effect = lower value
In short: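 Test system: primary human umbilical vein endothelial cells; medium: endothelial basal medium with 2% FBS plus growth supplements; dosing: 10 µM compound only; times: 72 h treatment at 37 °C; signal: CTG luminescence; read-out: % viability relative to median vehicle-well signal on each plate; control set: vehicle and MePR control wells; plate: 384-well, collagen-coated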

[2] = H69AR cell proliferation blockers – human, duplicate replicates, primary screen (AID 580;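 active = viability at or under a set limit in both replicates, limit being median viability minus 3 SD, cut at about 48% in these data, passing the limit was not always enough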;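 also: 100% = mean luminescence of untreated wells and 0% = no signal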); settings: H69AR lung tumor cells viability, ATP luminescence, 72 h; at 10 µM; stronger effect = lower value
[3] = MRP1 drug-resistance reversers in H69AR cells – cell-based, doxorubicin co-treatment, pilot screen (AID 601;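 active = viability loss from added drug above about 55%, and viability with drug at most 40%, in both replicates, limit read from the data, passing the limit was not always enough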); settings: CellTiter-Glo, 72 h, at 10 µM; for differential viability (reversal): stronger effect = higher value
[4] = yeast transport mutant growth inhibition pilot in 384-well plates, post-Golgi transport modulator project (AID 636); settings: absorbance 615 nm, about 18 h, stronger effect = higher value
[5] = growth suppression of yeast trafficking mutant, preliminary HTS, modulators of trafficking downstream of Golgi apparatus project, 1536-format plate, OD 615 nm (AID 637; in the data active = inhibition above about 30%); settings: yeast transport mutant growth, absorbance 615 nm, 18 h; stronger effect = higher value
[6] = H69AR cells + 2 uM doxorubicin, measured here: viability with 2 uM doxorubicin, stronger effect = lower value
[7] = H69AR cells, compound alone cytotoxicity

Compound | viability [1] | viability [2] | differential viability (reversal) ([3]; H69AR cells + 2 uM doxorubicin) | viability [3, 6] | viability [3, 7] | inhibition [4] | inhibition [5]
CCc1nnc(NC(=O)OCc2ccccc2)s1 | 106% (inactive) | 102% (inactive) | 7.5% (inactive) | 94.9% | 102% | -0.91% (inactive) | 11.4% (inactive)
CC(C)OC(=O)CSc1nnc(-c2ccccn2)n1-c1ccccc1 | 87.3% (inactive) | 92.1% (inactive) | -2.68% (inactive) | 94.8% | 92.1% | -1.87% (inactive) | -9.52% (inactive)
CC1=C(C#N)C(c2ccc3ncccc3c2)C(C#N)=C(C)N1 | 86.2% (inactive) | 97% (inactive) | -1.7% (inactive) | 98.7% | 97% | -4.74% (inactive) | 0% (inactive)
CCC(=O)N1CCc2cc(Br)cc(S(=O)(=O)C3(C(=O)OC)CC3)c21 | 102% (inactive) | 90.8% (inactive) | 8.17% (inactive) | 82.6% | 90.8% | -1.82% (inactive) | 0.79% (inactive)
CN(Cc1cnn(C)c1)C(=O)c1cc2ccccc2oc1=O | 114% (inactive) | 103% (inactive) | 13.3% (inactive) | 89.9% | 103% | -5.66% (inactive) | 2.06% (inactive)
CN(CC(=O)Nc1ccncc1)S(=O)(=O)c1ccccc1 | 110% (inactive) | 95.8% (inactive) | 11.9% (inactive) | 83.9% | 95.8% | -7.63% (inactive) | -0.63% (inactive)
O=C(c1ccncc1)N1CCN(C(=O)c2cccs2)CC1 | 103% (inactive) | 94.6% (inactive) | 5.42% (inactive) | 89.1% | 94.6% | -1.73% (inactive) | -2.38% (inactive)
O=C(Nc1ccccc1C(=O)N1CCOCC1)C1COc2ccccc2O1 (configuration not stated) | 100% (inactive) | 103% (inactive) | 6.71% (inactive) | 96.6% | 103% | -0.53% (inactive) | 0% (inactive)
COC(=O)c1c(NC(=O)C2CC=CCC2C(=O)O)sc(C(N)=O)c1C (configuration not stated) | 75.4% (inactive) | 98.2% (inactive) | 4.23% (inactive) | 94% | 98.2% | -7.76% (inactive) | -6.03% (inactive)
CC(C)CC(OC(=O)c1cccs1)C(=O)NCc1ccco1 (configuration not stated) | 103% (inactive) | 80.6% (inactive) | -0.4% (inactive) | 81% | 80.6% | -7.6% (inactive) | -4.13% (inactive)
CCSC1=C(C#N)C(c2cccc(OC)c2)CC(=O)N1 (configuration not stated) | 85.5% (inactive) | 101% (inactive) | 8.71% (inactive) | 92.6% | 101% | 0.53% (inactive) | -1.9% (inactive)
Cc1cc(NC(=O)c2ccc(Cl)cc2)no1 | 96.1% (inactive) | 87.5% (inactive) | 5.82% (inactive) | 81.7% | 87.5% | 2.86% (inactive) | 18.2% (inactive)
CCn1cc(/C=C(/C#N)S(=O)(=O)c2ccccc2)cn1 | 110% (inactive) | 95.3% (inactive) | 9.54% (inactive) | 85.8% | 95.3% | -7.24% (inactive) | -4.6% (inactive)
COc1ccc2oc(C)c(C(=O)Cn3ccnc3)c2c1 | 92.8% (inactive) | 87.8% (inactive) | -2.3% (inactive) | 90.1% | 87.8% | 1.69% (inactive) | 24.8% (inactive)
Cc1ccc(C)c(C(=O)CC2(O)C(=O)Nc3ccccc32)c1 (configuration not stated) | 109% (inactive) | 105% (inactive) | 17.1% (inactive) | 88% | 105% | -3.6% (inactive) | -7.3% (inactive)
Cn1c(=O)c2ncn(CC(=O)NCCOc3ccccc3)c2n(C)c1=O | 108% (inactive) | 91.9% (inactive) | 7.6% (inactive) | 84.2% | 91.9% | 0.39% (inactive) | 5.71% (inactive)
Nc1nc(NCc2ccco2)nn1-c1ccccc1 | 98% (inactive) | 96.7% (inactive) | 15.7% (inactive) | 80.9% | 96.7% | -7.07% (inactive) | 6.03% (inactive)
Cc1ccc(SC(C)c2nc(-c3ccccc3)no2)cc1 (configuration not stated) | 114% (inactive) | 99.9% (inactive) | 4.68% (inactive) | 95.2% | 99.9% | -6.13% (inactive) | -5.08% (inactive)
COc1ccc(CN(C)CC(=O)c2c(N)n(Cc3ccccc3)c(=O)n(C)c2=O)c(OC)c1 | 96.4% (inactive) | 93.9% (inactive) | 10.3% (inactive) | 83.6% | 93.9% | -3.25% (inactive) | 6.51% (inactive)
O=c1nc(N2CCCC2)nc(Nc2ccccc2)[nH]1 | 100% (inactive) | 83.7% (inactive) | -3.31% (inactive) | 87% | 83.7% | -2.47% (inactive) | -4.92% (inactive)
CCc1nnc(NC(=O)CSc2nc3ccccc3s2)s1 | 93% (inactive) | 101% (inactive) | 10.1% (inactive) | 91.1% | 101% | -2.24% (inactive) | 0.48% (inactive)
